Assay results from ChEMBL document CHEMBL1240471, “Synthesis and anticancer activity of chromone-based analogs of lavendustin A” (Eur J Med Chem, 2010).
In brackets after ≈: the same amount, converted by molar mass. Blank lines part the entries; values can stand above or below the compound they belong to.

How the values were obtained:
Assay type in all cases: functional, cell-based
KB = experiment: Growth inhibition of human KB cells after 72 hrs by SRB assay
How it was run: (§1)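 Cells were seeded at 5 × 10³ cells/well in 96-well plates. Various sample concentrations were added in triplicate, and plates were incubated for 72 h at 37 °C in 5% CO₂. Optical density was read at 520 nm. GI₅₀ was taken as the concentration inhibiting cell growth by 50%.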

HCT-15 = experiment: Growth inhibition of human HCT15 cells after 72 hrs by SRB assay; details: HCT-15, 72 h; how it was run: as §1
A549 = experiment: Growth inhibition of human A549 cells after 72 hrs by SRB assay; details: A549, 72 h
How it was run: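 A-549 cells were seeded at 2 × 10³ cells/well. Various sample concentrations were tested in triplicate over 72 h at 37 °C under 5% CO₂. Absorbance was read at 520 nm. GI₅₀ was assigned as the concentration giving 50% growth inhibition.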

SK-MEL-2 = experiment: Growth inhibition of human SK-MEL-2 cells after 72 hrs by SRB assay; details: SK-MEL-2, 72 h; how it was run: as §1
A-431 = experiment: Growth inhibition of human A431 cells after 72 hrs by SRB assay; details: A-431, 72 h; how it was run: as §1
SK-OV-3 = experiment: Growth inhibition of human SKOV3 cells after 72 hrs by SRB assay; details: SK-OV-3, 72 h

Structure (SMILES): COc1ccc(CN(Cc2ccc([N+](=O)[O-])cc2)Cc2c(O)ccc3c(=O)cc(C)oc23)cc1
- IC50 (KB): 24.4 µg/mL (≈ 53 µM)
- IC50 (HCT-15): 28.6 µg/mL (≈ 62.1 µM)
- IC50 (A549): 24.5 µg/mL (≈ 53.1 µM)
- IC50 (SK-MEL-2): > 100 µg/mL
- IC50 (A-431): > 100 µg/mL
- IC50 (SK-OV-3): > 100 µg/mL

Structure (SMILES): CCN(Cc1ccc(OC)cc1)Cc1c(O)ccc2c(=O)cc(C)oc12
- IC50 (KB): 47.4 µg/mL (≈ 134 µM)
- IC50 (HCT-15): 22.4 µg/mL (≈ 63.5 µM)
- IC50 (A549): 38.7 µg/mL (≈ 110 µM)
- IC50 (SK-MEL-2): 60.3 µg/mL (≈ 171 µM)
- IC50 (A-431): 41.9 µg/mL (≈ 119 µM)
- IC50 (SK-OV-3): 57.5 µg/mL (≈ 163 µM)

Structure (SMILES): COc1ccc(CN(CCc2ccccc2)Cc2c(O)ccc3c(=O)cc(/C=C/c4ccccc4)oc23)cc1
- IC50 (KB): 35 µg/mL (≈ 67.6 µM)
- IC50 (HCT-15): 49.4 µg/mL (≈ 95.4 µM)
- IC50 (A549): 17.9 µg/mL (≈ 34.6 µM)
- IC50 (SK-MEL-2): > 100 µg/mL

Structure (SMILES): COc1ccc(CN(Cc2ccc3ccccc3c2)Cc2c(O)ccc3c(=O)cc(C)oc23)cc1
- IC50 (KB): 17.6 µg/mL (≈ 37.8 µM)
- IC50 (HCT-15): 6.89 µg/mL (≈ 14.8 µM)
- IC50 (A549): 6.01 µg/mL (≈ 12.9 µM)
- IC50 (SK-MEL-2): > 100 µg/mL
- IC50 (A-431): 16.4 µg/mL (≈ 35.2 µM)
- IC50 (SK-OV-3): > 100 µg/mL

Structure (SMILES): COc1ccc(CN(Cc2ccccc2)Cc2c(O)ccc3c(=O)cc(C)oc23)cc1
- IC50 (KB): 42.7 µg/mL (≈ 103 µM)
- IC50 (HCT-15): 10.7 µg/mL (≈ 25.8 µM)
- IC50 (A549): 14.1 µg/mL (≈ 34 µM)
- IC50 (SK-MEL-2): 78.6 µg/mL (≈ 189 µM)
- IC50 (A-431): 44.7 µg/mL (≈ 108 µM)
- IC50 (SK-OV-3): 24.5 µg/mL (≈ 59.1 µM)

Structure (SMILES): COc1ccc(CN(Cc2ccc(OC)cc2)Cc2c(O)ccc3c(=O)cc(C)oc23)cc1
- IC50 (KB): 17.8 µg/mL (≈ 39.9 µM)
- IC50 (HCT-15): 53.7 µg/mL (≈ 121 µM)
- IC50 (A549): 62.5 µg/mL (≈ 140 µM)
- IC50 (SK-MEL-2): 31.6 µg/mL (≈ 71 µM)
- IC50 (A-431): 38.9 µg/mL (≈ 87.3 µM)
- IC50 (SK-OV-3): > 100 µg/mL

Second part, the compound after the results:

- IC50 (KB): 10.8 µg/mL (≈ 24.4 µM)
- IC50 (HCT-15): 7.68 µg/mL (≈ 17.3 µM)
- IC50 (A549): 9.92 µg/mL (≈ 22.3 µM)
- IC50 (SK-MEL-2): 74.1 µg/mL (≈ 167 µM)
- IC50 (A-431): 61 µg/mL (≈ 137 µM)
- IC50 (SK-OV-3): > 100 µg/mL
Structure (SMILES): Cc1cc(=O)c2ccc(O)c(CN(CCc3ccccc3)Cc3ccc([N+](=O)[O-])cc3)c2o1

- IC50 (KB): 14.5 µg/mL (≈ 36.3 µM)
- IC50 (HCT-15): 11.7 µg/mL (≈ 29.3 µM)
- IC50 (A549): 12.3 µg/mL (≈ 30.9 µM)
- IC50 (SK-MEL-2): 17.4 µg/mL (≈ 43.5 µM)
- IC50 (A-431): 18.5 µg/mL (≈ 46.3 µM)
- IC50 (SK-OV-3): 21.6 µg/mL (≈ 54 µM)
Structure (SMILES): Cc1cc(=O)c2ccc(O)c(CN(CCc3ccccc3)Cc3ccccc3)c2o1

- IC50 (KB): 16.1 µg/mL (≈ 37.4 µM)
- IC50 (HCT-15): 15.8 µg/mL (≈ 36.8 µM)
- IC50 (A549): 16.6 µg/mL (≈ 38.7 µM)
- IC50 (SK-MEL-2): 19.9 µg/mL (≈ 46.4 µM)
- IC50 (A-431): 25.2 µg/mL (≈ 58.7 µM)
- IC50 (SK-OV-3): 65 µg/mL (≈ 151 µM)
Structure (SMILES): COc1ccc(CCN(Cc2ccccc2)Cc2c(O)ccc3c(=O)cc(C)oc23)cc1

- IC50 (KB): 24.3 µg/mL (≈ 53 µM)
- IC50 (HCT-15): 31.5 µg/mL (≈ 68.5 µM)
- IC50 (A549): 26.1 µg/mL (≈ 56.8 µM)
- IC50 (SK-MEL-2): 21.9 µg/mL (≈ 47.6 µM)
- IC50 (A-431): > 100 µg/mL
- IC50 (SK-OV-3): 41.7 µg/mL (≈ 90.7 µM)
Structure (SMILES): COc1ccc(CCN(Cc2ccccc2)Cc2c(O)ccc3c(=O)cc(C)oc23)cc1OC

- IC50 (KB): 15.1 µg/mL (≈ 39.2 µM)
- IC50 (HCT-15): 11.3 µg/mL (≈ 29.4 µM)
- IC50 (A549): 11.9 µg/mL (≈ 30.9 µM)
- IC50 (SK-MEL-2): 17.8 µg/mL (≈ 46.1 µM)
- IC50 (A-431): 19.5 µg/mL (≈ 50.6 µM)
- IC50 (SK-OV-3): 19 µg/mL (≈ 49.2 µM)
Structure (SMILES): Cc1cc(=O)c2ccc(O)c(CN(Cc3ccccc3)Cc3ccccc3)c2o1

- IC50 (KB): 32.6 µg/mL (≈ 96.6 µM)
- IC50 (HCT-15): 43.2 µg/mL (≈ 128 µM)
- IC50 (A549): 32.7 µg/mL (≈ 96.8 µM)
- IC50 (SK-MEL-2): 57.5 µg/mL (≈ 171 µM)
- IC50 (A-431): > 100 µg/mL
- IC50 (SK-OV-3): > 100 µg/mL
Structure (SMILES): CCN(CCc1ccccc1)Cc1c(O)ccc2c(=O)cc(C)oc12
